Data from ChEMBL document CHEMBL1146500, “Novel caprolactones from a marine streptomycete” (2004).
Values after ≈ are worked out from the molar mass of the structure shown.

Tests used:
Type in all cases: functional
Bacillus subtilis = test: Antimicrobial activity against Bacillus subtilis at 70 ug by agar diffusion test; settings: read-out: IZ
Procedure, shortened: (§1)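 Agar diffusion test: 70 µg of sample applied per 9 mm diameter platelet. Read-out is the diameter of the growth-inhibition zone in mm.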

Staphylococcus aureus = test: Antimicrobial activity against […] at 70 ug by agar diffusion test; settings: read-out: IZ; procedure, shortened: as §1
[1] = tested on: Streptomyces viridochromogenes; test: Antimicrobial activity against Streptomyces viridochromogenes at 70 ug by agar diffusion test; settings: read-out: IZ; procedure, shortened: as §1
Escherichia coli = test: Antimicrobial activity against Escherichia coli at 70 ug by agar diffusion test; settings: read-out: IZ; procedure, shortened: as §1
Candida albicans = test: Antimicrobial activity against Candida albicans at 70 ug by agar diffusion test; settings: read-out: IZ; procedure, shortened: as §1
Rhizomucor miehei = test: Antimicrobial activity against Mucor miehei at 70 ug by agar diffusion test; settings: read-out: IZ; procedure, shortened: as §1
Chlorella vulgaris = test: Antimicrobial activity against Chlorella vulgaris at 70 ug by agar diffusion test; settings: read-out: IZ; procedure, shortened: as §1
Chlorella sorokiniana = test: Antimicrobial activity against Chlorella sorokiniana at 70 ug by agar diffusion test; settings: read-out: IZ; procedure, shortened: as §1
Desmodesmus subspicatus = test: Antimicrobial activity against Scenedesmus subspicatus at 70 ug by agar diffusion test; settings: read-out: IZ; procedure, shortened: as §1
Artemia salina = test: Antimicrobial activity against Artemia salina at 70 ug by agar diffusion test; settings: read-out: IZ; procedure, shortened: as §1
[2] = Cytotoxicity against human HM02 cells
Procedure, shortened: (§2)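 In vitro growth inhibition of human cancer cell lines was measured following the NCI guidelines. Cell lines: HM02 (gastric adenocarcinoma), HepG2 (hepatocellular carcinoma) and MCF 7 (breast adenocarcinoma).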

HepG2 [3] = test: Cytotoxicity against human HepG2 cells; procedure, shortened: as §2
MCF7 = test: Cytotoxicity against human MCF7 cells; procedure, shortened: as §2
HepG2 [4] = test: Cell cycle arrest in human HepG2 cells by accumulation at subG1 phase at 5 ug/mL after 24 hrs by PI staining
Procedure, shortened: (§3)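 HepG2 cells were exposed for 24 h, trypsinized, and washed in RPMI 1640 with 1% fetal bovine serum. They were stained 15 min at room temperature in the dark in 150 µg/mL propidium iodide, 1% Triton X-100, 1% BSA and 4 mM sodium citrate, pH 7.4. RNase A was then added for 30 min at room temperature. Output is % cells per phase, mean ± SE of three independent experiments, t-test versus control.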

HepG2 [5] = test: Cell cycle arrest in human HepG2 cells by accumulation at G1 phase at 5 ug/mL after 24 hrs by PI staining; procedure, shortened: as §3
HepG2 [6] = test: Cell cycle arrest in human HepG2 cells by accumulation at S phase at 5 ug/mL after 24 hrs by PI staining; procedure, shortened: as §3
HepG2 [7] = test: Cell cycle arrest in human HepG2 cells by accumulation at G2/M phase at 5 ug/mL after 24 hrs by PI staining; procedure, shortened: as §3

Row | SMILES | zone of inhibition at 70 µg/disc (Bacillus subtilis) [mm] | zone of inhibition at 70 µg/disc (Staphylococcus aureus) [mm] | zone of inhibition at 70 µg/disc [1] [mm] | zone of inhibition at 70 µg/disc (Escherichia coli) [mm] | zone of inhibition at 70 µg/disc (Candida albicans) [mm] | zone of inhibition at 70 µg/disc (Rhizomucor miehei) [mm] | zone of inhibition at 70 µg/disc (Chlorella vulgaris) [mm] | zone of inhibition at 70 µg/disc (Chlorella sorokiniana) [mm] | zone of inhibition at 70 µg/disc (Desmodesmus subspicatus) [mm] | zone of inhibition at 70 µg/disc (Artemia salina) [mm] | GI50 [2] [µg/mL] | TGI [2] [µg/mL] | GI50 (HepG2 [3]) [µg/mL] | TGI (HepG2 [3]) [µg/mL] | GI50 (MCF7) [µg/mL] | TGI (MCF7) [µg/mL] | Activity (HepG2 [4]) [%] | Activity (HepG2 [5]) [%] | Activity (HepG2 [6]) [%] | Activity (HepG2 [7]) [%]
1 | CC(C)CCC[C@H]1CCCCC(=O)O1 | 0 | 0 | 13 | 0 | 0 | 11 | 11 | 12 | 11 | 0 | 2.7 (≈ 13.6 µM) | 6.1 (≈ 30.8 µM) | 2.2 (≈ 11.1 µM) | 6.8 (≈ 34.3 µM) | 0.11 (≈ 0.555 µM) | 4 (≈ 20.2 µM) |  |  |  | 
2 | CC[C@H](C)CCC[C@H]1CCCCC(=O)O1 | 0 | 11 | 15 | 0 | 11 | 15 | 15 | 22 | 20 | 0 | 1.9 (≈ 8.95 µM) | 5.6 (≈ 26.4 µM) | 1.4 (≈ 6.59 µM) | 5.7 (≈ 26.8 µM) | 0.12 (≈ 0.565 µM) | 2.6 (≈ 12.2 µM) | 5.7 | 73.7 | 11 | 9.8
